Data from ChEMBL document CHEMBL5042491, “Identification of Small Molecule Inhibitors of RNase L by Fragment-Based Drug Discovery” (J Med Chem, 2022).
Calls of active or inactive are those of the source. The calls are words filed in the database; no cut-off is given here.

Assays:
Sus scrofa [1] = species: Sus scrofa; test: Inhibition of recombinant full length P-RNAase L (1 to 743 residues) expressed in Escherichia coli BL21 (DE3) using 5'-FAM-UAA-UCA-AAU-UCU-UAU-UUG-CCC-CAU-UUU-UUU-GGU-UUA-BHQ-1-3' as substrate incubated for 60 min by FRET assay
How it was run: (§1)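 FRET cleavage assay. Recombinant RNase L (10 nM human or 2.5 nM porcine, final) was preincubated 10 min on ice with graded compound in 25 mM Tris pH 7.4, 100 mM KCl, 10 mM MgCl2, 2.5 mM DTT and 0.5 nM 2-5A. FAM/BHQ1 RNA probe was added and the mix held 1 h at room temperature. Read at ex 480/em 535 nm; triplicates; IC50 from dose-response.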

[2] = target: T1, 2-5A-dependent ribonuclease (Homo sapiens) (UniProt Q05823); test: Inhibition of recombinant full length H-RNAase L (1 to 741 residues) expressed in Escherichia coli BL21 (DE3) using 5'-FAM-UAA-UCA-AAU-UCU-UAU-UUG-CCC-CAU-UUU-UUU-GGU-UUA-BHQ-1-3' as substrate incubated for 60 min by FRET assay; how it was run: as §1
T1 sequence (whole entry): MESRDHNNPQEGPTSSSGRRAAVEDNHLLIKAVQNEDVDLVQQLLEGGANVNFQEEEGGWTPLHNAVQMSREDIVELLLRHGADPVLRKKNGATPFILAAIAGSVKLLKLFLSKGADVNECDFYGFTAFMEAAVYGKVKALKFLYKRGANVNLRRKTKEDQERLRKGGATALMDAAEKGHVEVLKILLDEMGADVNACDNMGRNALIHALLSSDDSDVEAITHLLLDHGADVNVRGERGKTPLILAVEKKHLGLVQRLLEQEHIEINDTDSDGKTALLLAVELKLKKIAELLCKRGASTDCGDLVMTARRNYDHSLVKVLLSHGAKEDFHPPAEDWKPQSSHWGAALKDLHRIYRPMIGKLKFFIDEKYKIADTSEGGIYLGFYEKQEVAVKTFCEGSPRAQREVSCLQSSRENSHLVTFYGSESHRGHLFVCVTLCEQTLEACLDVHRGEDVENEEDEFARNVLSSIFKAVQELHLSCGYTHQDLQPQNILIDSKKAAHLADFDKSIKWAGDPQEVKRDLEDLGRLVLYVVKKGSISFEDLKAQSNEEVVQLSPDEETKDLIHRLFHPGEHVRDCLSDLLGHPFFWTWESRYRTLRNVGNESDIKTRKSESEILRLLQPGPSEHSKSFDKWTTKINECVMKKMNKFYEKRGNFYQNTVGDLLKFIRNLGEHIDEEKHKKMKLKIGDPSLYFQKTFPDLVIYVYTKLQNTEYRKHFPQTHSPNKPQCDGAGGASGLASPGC

[3] = target: T2, 2-5A-dependent ribonuclease (Homo sapiens, UniProt Q05823); test: Inhibition of recombinant full length H-RNAase L (1 to 741 residues) expressed in Escherichia coli BL21 (DE3) assessed as inhibition rate in presence of 2-5A and ATP/MgCl2 by STD-NMR spectroscopy
T2 sequence (Q05823 whole entry): T1 sequence (whole entry)

Sus scrofa [4] = species: Sus scrofa; test: (§2) Inhibition of recombinant full length P-RNAase L (1 to 743 residues)expressed in Escherichia coli BL21 (DE3) assessed as inhibition rate in presence of 2-5A AND ATP/MgCl2 by STD-NMR spectroscopy; details: time 60.0 min
[5] = Inhibition of full length P-RNAase L expressed in Escherichia coli BL21 (DE3) assessed as inhibition rate incubated for 15 min in presence of 1 nM 2-5A for 15 mins by Coomassie staining based SDS-PAGE analysis; set-up: species or system Sus scrofa
[6] = Inhibition of P-RNAase L K164E mutant expressed in Escherichia coli BL21 (DE3) assessed as inhibition rate; set-up: species or system Sus scrofa
[7] = Inhibition of full length P-RNAase L expressed in Escherichia coli BL21 (DE3) assessed as inhibition rate incubated for 15 min in presence of 20 nM 2-5A for 15 mins by Coomassie staining based SDS-PAGE analysis; set-up: species or system Sus scrofa
[8] = Inhibition of wild type P-RNAase L expressed in Escherichia coli BL21 (DE3) assessed as inhibition rate; set-up: species or system Sus scrofa
[9] = target: T1, 2-5A-dependent ribonuclease (Homo sapiens); test: Inhibition of RNAase L in human A549 cells assessed as rRNA cleavage pretreated at 30 uM for 4 hrs followed by treated with 20 uM 2-5A by […] analysis; type: cell-based
How it was run: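 A549 cells were grown 16 h in RPMI with 10% FBS, then given inhibitor at 3, 10, 30 or 100 μM in fresh medium for 4 h. Trimeric 2-5A (20 μM) was then transfected with lipofectamine 2000 with inhibitor still present, for 2 h more. rRNA cleavage was read from total RNA on Bioanalyzer chips. NP40 lysates were western-blotted for RNase L and beta-actin.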

[10] = target: T2, 2-5A-dependent ribonuclease; test: Inhibition of full length H-RNAase L expressed in Escherichia coli BL21 (DE3) assessed as inhibition rate incubated for 15 min in presence of 5 nM 2-5A for 15 mins by Coomassie staining based SDS-PAGE analysis
[11] = Inhibition of P-RNAase L R353E mutant expressed in Escherichia coli BL21 (DE3) assessed as inhibition rate; set-up: species or system Sus scrofa
[12] = target: T2, 2-5A-dependent ribonuclease; test: Inhibition of full length H-RNAase L expressed in Escherichia coli BL21 (DE3) assessed as inhibition rate incubated for 15 min in presence of 1 nM 2-5A for 15 mins by Coomassie staining based SDS-PAGE analysis
[13] = Inhibition of full length P-RNAase L expressed in Escherichia coli BL21 (DE3) assessed as inhibition rate incubated for 15 min in presence of 5 nM 2-5A for 15 mins by Coomassie staining based SDS-PAGE analysis; set-up: species or system Sus scrofa
[14] = target: T2, 2-5A-dependent ribonuclease; test: Inhibition of full length H-RNAase L expressed in Escherichia coli BL21 (DE3) assessed as inhibition rate incubated for 15 min in presence of 20 nM 2-5A for 15 mins by Coomassie staining based SDS-PAGE analysis
Sus scrofa [15] = species: Sus scrofa; test: Suppression of 2-5A-induced full length P-RNase L oligomerization in presence of upto 2 uM 2-5A at 40 uM by SDS-PAGE analysis
How it was run: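 Full-length porcine RNase L (0.8 μM) with 5 mM MgCl2 was held 15 min on ice with or without inhibitor, then 15 min on ice with 2-5A. It was cross-linked with dimethyl suberimidate in triethanolamine (pH 8.5) for 1 h at room temperature. Samples were boiled in SDS loading buffer, run on 4-12% SDS-PAGE and stained with Coomassie.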

[16] = as §2; set-up: species or system Sus scrofa

C[S+]([O-])c1sc(Cl)c2c1C(=O)CCC2 (stereo not drawn)
inhibition (Sus scrofa [1]): Active | inhibition [2]: Active

Cc1cc(C(=O)O)cc(Cl)n1
inhibition (Sus scrofa [1]): Active | inhibition [2]: Active

O=C(O)c1ccc(Cl)nc1Cl
inhibition (Sus scrofa [1]): Active | inhibition [2]: Active

Oc1ccc(Sc2ccc(O)cc2)cc1
inhibition (Sus scrofa [1]): Active | inhibition [2]: Active

CCCCOC(=O)c1ccc(O)cc1 [BUTYLPARABEN]
IC50 [3]: 2400 µM | inhibition (Sus scrofa [4]): inactive | inhibition [2]: Active

O=c1c(O[C@@H]2O[C@H](CO)[C@H](O)[C@H](O)[C@H]2O)c(-c2ccc(O)c(O)c2)oc2cc(O)cc(O)c12 [HYPEROSIDE]
IC50 [5]: 1.47 µM | IC50 [6]: 1.02 µM | IC50 [7]: 1.42 µM | IC50 [8]: 0.9 µM | Activity [9]: inactive | IC50 [10]: 1.32 µM | IC50 [3]: 1.63 µM | IC50 [11]: 0.65 µM | IC50 [12]: 1.36 µM | IC50 [13]: 1.42 µM | IC50 [14]: 1.42 µM | inhibition (Sus scrofa [15]): inactive

O=c1c(O)c(-c2cc(O)c(O)c(O)c2)oc2cc(O)cc(O)c12 [MYRICETIN]
IC50 [3]: 264 µM | IC50 [16]: 173 µM

O=c1cc(-c2ccc(O)cc2)oc2c([C@@H]3O[C@H](CO)[C@@H](O)[C@H](O)[C@H]3O)c(O)cc(O)c12 [VITEXIN]
Activity [9]: inactive | IC50 [3]: 190 µM | IC50 [16]: 109 µM
